Hits are enriched below; roughly 1.4% of the tested compounds scored in any of these assays.
ZTA DNA inh – blocks Epstein-Barr virus ZTA, an EBNA-1 counter-screen; P03206; ZTA-DNA binding, fluorescence polarization; inhibition, % at 11 µM; actives 0.15% (n = 320,000); AID 2234; in the data active = inhibition above about 33%
Target sequence (P03206 whole entry, looked up): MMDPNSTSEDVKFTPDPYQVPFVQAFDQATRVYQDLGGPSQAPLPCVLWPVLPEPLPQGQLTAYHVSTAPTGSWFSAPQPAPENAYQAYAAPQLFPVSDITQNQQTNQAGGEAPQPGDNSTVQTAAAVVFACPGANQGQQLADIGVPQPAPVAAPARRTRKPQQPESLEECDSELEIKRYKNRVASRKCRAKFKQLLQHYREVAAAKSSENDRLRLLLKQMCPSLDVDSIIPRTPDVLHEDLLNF
HCV NS3 hel inh – HCV NS3 helicase inhibition. NS3 helicase DNA unwinding, Cy5 molecular beacon fluorescence. inhibition, % at 10.9 µM. actives 0.56% (n = 290,000). AID 1800;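 active = inhibition above the mean of all tested compounds plus 3 SD, set per campaign, cut at about 35% in these data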
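System: NS3 helicase fragment of HCV / Schedule: 1 h at 25 °C / Control set: DMSO alone as 0% and 110 µM thioflavine S as 100% / Reagent: Cy5/quencher beacon DNA duplex and ATP to start / Technique: Cy5 fluorescence / Replication: singlicate / Evaluation: % inhibition of end-to-start signal ratio versus controls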
EBNA-1 inh – blocks EBNA-1 binding to DNA | AID 1950 | inhibition, % at 14.8 µM | EBNA-1 DNA binding, fluorescence polarization | actives 0.34% (n = 300,000); in the data active = inhibition above about 28%
CTSL1 counter – blocks F. hepatica cathepsin L1 in PFM18AAP counter-screen. recombinant F. hepatica cathepsin L1, Z-Leu-Arg-MCA fluorescence. inhibition, % at 5.96 µM. actives 0.49% (n = 300,000);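 active = inhibition above the mean of all tested compounds plus 3 SD, set per screening campaign, cut at about 17% in these data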
NS3 hel confirm – confirmation of Hepatitis C virus NS3 helicase inhibitors; shares compounds with HCV NS3 hel inh; AID 1943; NS3 helicase DNA unwinding, Cy5 molecular beacon fluorescence; inhibition, % at 10.9 µM; actives 31% (n = 1,600);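 active = inhibition above the mean of all tested compounds plus 3 SD, cutoff set per campaign, cut at about 36% in these data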
FID counter trip – counter-screen for HCV NS3 helicase inhibitors: DNA intercalator displacement | actives 4% (n = 1,600) | inhibition, % at 7.9 µM | DNA fluorescent intercalator displacement, fluorescence | shares compounds with HCV NS3 hel inh | AID 1945; in the data active = inhibition above about 37%;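 note: higher means more displacement of ethidium bromide from the DNA hairpin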
DNA FID DR – displaces fluorescent intercalator from DNA, HCV helicase counter-screen; AID 2172; IC50, µM; 120 tested, under 10 active; shares compounds with HCV NS3 hel inh; fluorescent intercalator displacement from DNA, fluorescence; call rule not given here
A number is an active result; n = inactive; x = no result given.

SMILES	ZTA DNA inh	HCV NS3 hel inh	EBNA-1 inh	CTSL1 counter	others
CCOc1ccc(NC(=O)c2cc3cc4ccc(C)cc4nc3o2)cc1	n	46.6	n	n	NS3 hel confirm=n;FID counter trip=n
COCCCn1c(=O)/c(=C\c2ccccc2OC(F)F)s/c1=C(/C#N)C(=O)NC(C)C	n	n	n	n
COc1cc2c(cc1OC)CN(CC(=O)Nc1ccc3c(c1)OCO3)CC2	n	n	n	n
CCNC(=O)NC(=O)C(C)On1nnc2ccc(S(=O)(=O)N(CC)CC)cc21 (centres undefined)	n	n	n	n
Cc1c2ccccc2nc2c(F)c(NCCO)c(F)c(F)c12	n	39	n	n	NS3 hel confirm=n;FID counter trip=n
CCN(CC)CC(=O)N1N=C(c2cccs2)CC1c1ccco1 (centres undefined)	n	n	n	n
CCOC(=O)C(CC)(CCC(=O)OC)c1csc(Nc2ccccc2O)n1 (centres undefined)	n	39.6	n	n	NS3 hel confirm=n;FID counter trip=n
CC(=O)Nc1ccc(S(=O)(=O)N2CCN=C2SCc2ccc(F)cc2)cc1	n	n	n	n
Cc1cc(C2=NNC(=NCc3ccccc3)SC2)c(C)n1-c1c(C)n(C)n(-c2ccccc2)c1=O	x	36.5	x	x	NS3 hel confirm=n;FID counter trip=n
Cc1ccc(NC(=O)COC(=O)CNC(=O)C2CCCCC2)c(Br)c1	n	n	n	47
COc1cccc(NC(=O)CCc2nnc3ccc(N4CCN(c5cccc(OC)c5)CC4)nn23)c1	n	n	n	n
Cc1cc(NC(=O)CSc2nnc(NC(=O)C3CC(=O)N(c4ccccc4C)C3)s2)no1 (centres undefined)	n	n	n	n
O=C(CCS(=O)(=O)c1cc(Br)cc2c1N(C(=O)C1CC1)CC2)N1CCN(c2ccccn2)CC1	n	n	n	n
Cn1c(Cn2nnc3ccccc32)nnc1SCC(=O)N1c2ccccc2Sc2ccccc21	n	n	n	16.8
O=C(C[C@H]1C(=O)N(C2CCCCC2)C[C@@H]1Cc1ccccc1)Nc1ccccc1	n	37.0	n	n	NS3 hel confirm=n;FID counter trip=n
Cc1ccc(-n2c(C)cc(-c3csc(N)n3)c2C)cc1	n	83.0	n	n	NS3 hel confirm=n;FID counter trip=n
CCSc1c(C(=O)NC)ccc2c1C(=O)c1ccccc1C2=O	n	n	n	n
CC1CCN(CCNC(=O)C2CCCN(S(=O)(=O)c3cccc4nonc34)C2)CC1 (centres undefined)	n	n	n	24.1
Cc1ccc2nc(NC(=O)CSCC(=O)OCC(=O)c3ccc(Br)cc3)sc2c1	n	n	30	n
O=S(=O)([N-]c1nc2ccccc2nc1-n1cc[n+](Cc2ccccc2)c1)c1ccc(Cl)cc1	n	36.8	n	n	NS3 hel confirm=n;FID counter trip=n
COc1ccc(CN=C2NN=C(c3ccc(Cl)cc3)CS2)cc1	n	n	n	n
COc1ccc(CNc2ccccc2SC)cc1OC	n	n	n	n
O=C(N/N=C/c1cc([N+](=O)[O-])ccc1O)C(O)(c1ccccc1)c1ccccc1	n	46	n	n	NS3 hel confirm=n;FID counter trip=n
COc1ccccc1Nc1nnc(C)c(=O)[nH]1	n	n	n	n
CN(C)CC(CCC(CN(C)C)C(O)(c1ccccc1)c1ccccc1)C(O)(c1ccccc1)c1ccccc1 (centres undefined)	x	n	x	x
SMILES	ZTA DNA inh	HCV NS3 hel inh	EBNA-1 inh	CTSL1 counter	others
COc1ccc(CN(CCC(c2ccco2)C(C)C)C(C)=O)cc1OC (centres undefined)	n	n	n	n
CCOc1ccc(/C=c2\sc3nc(-c4ccco4)nn3c2=O)cc1OCC	n	38	n	n	NS3 hel confirm=47;FID counter trip=n;DNA FID DR=n
CCCCn1c(N)c(NCCC(C)C)c(=O)[nH]c1=O	n	44.7	n	n	NS3 hel confirm=n;FID counter trip=n
O=C(O)c1ccc2c(c1)[C@@H]1C=CC[C@@H]1[C@H](c1ccccn1)N2	79.8	59.4	n	n	NS3 hel confirm=60.0;FID counter trip=n
O=C(Nc1ccc(NC(=O)C2CCCCC2)nc1)c1ccco1	n	n	n	n
CN(C)CCCOC(=O)c1cc2ccccc2o1	n	n	n	n
Cc1ccc(C)c(NC(=O)CSc2nc3nc(-c4cccs4)cc(C(F)(F)F)c3c(=O)[nH]2)c1	n	n	n	n
Cn1c(=O)oc2cc(S(=O)(=O)N3CCCC(C(=O)N4CCn5c4nc4ccccc45)C3)ccc21 (centres undefined)	x	n	x	x
COc1ccc(OCC(=O)Nc2ccc3c(c2)nc(CCN2CCOCC2)n3C)cc1	n	n	n	n
CN(CCC#N)C(=O)COC(=O)c1c2c(nc3ccccc13)/C(=C/c1ccco1)CC2	n	77.3	n	n	NS3 hel confirm=n;FID counter trip=n
Oc1c(Br)cc(Br)c(/C=N/n2c(-c3ccccc3)n[nH]c2=S)c1Br	n	39.5	n	n	NS3 hel confirm=68.8;FID counter trip=n
CN(C)S(=O)(=O)c1cccc(NC(=S)N/N=C/c2cc(Br)ccc2O)c1	n	46.2	n	n	NS3 hel confirm=53.1;FID counter trip=n
CSc1ccc(/C=N/Nc2cccc(C(=O)O)c2)cc1	x	38.0	x	x	NS3 hel confirm=76.3;FID counter trip=n
CSc1c(C#N)c(N)c(C#N)c2c1COC(C)(C)C2	n	n	n	17.5
Cc1nn(C)c(Oc2ccccc2)c1CCNC(=O)CCl	n	n	n	28
COc1ccc(N2Cc3ccc(C(=O)N/N=C\c4ccc(O)cc4O)cc3C2)cc1	n	39.8	n	n	NS3 hel confirm=n;FID counter trip=n
Cc1ccccc1-c1n[nH]c(=S)n1/N=C/C=C/c1ccco1	n	37.7	n	n	NS3 hel confirm=n;FID counter trip=n
Cc1noc(NS(=O)(=O)c2ccc(NC(=O)Cc3ccc([N+](=O)[O-])cc3)cc2)c1C	n	41.6	n	n	NS3 hel confirm=n;FID counter trip=n
CCN(CC)c1ccc(C(=O)NNC(=O)CCNC(=O)c2ccccc2)cc1	n	x	x	x
O=C(CCN1C(=O)/C(=C/c2ccccc2Cl)SC1=S)N1CCOCC1	n	n	n	n
CCOC(=O)c1sc(N2N=C(C)/C(=C\c3ccc(OCC(=O)OC)cc3)C2=O)nc1C	n	n	n	n
Cc1ccc(C(=O)OCC(=O)c2c(N)n(C)c(=O)n(C)c2=O)cc1S(=O)(=O)N1CCOCC1	n	x	x	x
O=C(N/N=C/C=C/c1ccccc1)c1cccc(Br)c1	n	n	n	18
CCc1ccc(NC(=O)Nc2cccs2)cc1	n	43.9	n	n	NS3 hel confirm=n;FID counter trip=n
CC(=O)N(CCC(c1ccco1)C(C)C)Cc1ccc(OC(C)C)cc1 (centres undefined)	n	n	n	17.2
SMILES	ZTA DNA inh	HCV NS3 hel inh	EBNA-1 inh	CTSL1 counter	others
O=S(=O)(N/N=C/c1ccccc1OCc1ccc(Cl)cc1)c1ccccc1	n	n	n	n
CCOC(=O)C1=C(C)OC2(O)c3ccccc3C(=O)C12O (centres undefined)	n	n	n	58.6
Cc1cccc(C)c1NC(=O)C1CCCNC1 (centres undefined)	n	n	n	n
COc1ccc(C(=O)N/C(=C/c2cccc3ccccc23)C(=O)NCCc2c[nH]c3ccccc23)cc1OC	n	n	113	n
NS(=O)(=O)c1ccc(CCNC(=O)c2ccccc2Cc2ccccc2)cc1	n	n	n	n
Oc1cccc(/C=C/c2ccc3cccc(O)c3n2)c1	n	n	n	n
CCOCCCNC(=O)CN1C(=O)/C(=C/c2ccccc2)Sc2ccccc21	n	n	n	n
COC(=O)[C@@H](NCc1cccc(CN[C@H](C(=O)OC)c2ccccc2)c1)c1ccccc1	n	n	n	n
Cc1ccc(CN=c2c([N+](=O)[O-])nn(-c3ccc(Cl)cc3)n2O)cc1	n	n	n	n

High-throughput results as filed in PubChem.
